# Paper PMC11224971 (The Oncologist, 2024)
# How the values were obtained:
# Assay type in all cases: in vivo, human
# [1] = Pediatric MATCH arm H: safety and tolerability
# [2] = test system: relapsed or refractory advanced solid tumors harboring deleterious genetic alterations in the DDR pathway; experiment: NCI-COG Pediatric MATCH phase II subprotocol; details: 135 mg/m^2/dose BID oral
# Method in brief: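 Relapsed/refractory pediatric solid tumors (incl. CNS, non-Hodgkin lymphoma, histiocytosis) assigned by centralized tumor sequencing showing a deleterious BRCA1/2, RAD51C/D or ATM alteration, without germline subtraction or LOH analysis. Oral tablets 135 mg/m²/dose (max 225 mg/dose) twice daily, given continuously in 28-day cycles. Primary endpoint was objective response.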
# [3] = Steady-state pharmacokinetics in plasma, cycle 1 day 8
# Method in brief: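 Plasma was sampled at steady state on cycle 1, day 8, after oral 135 mg/m²/dose BID. AUCSS was calculated by linear trapezoidal approximation through the day-8 24-hour dosing interval. The 24 h concentration was assumed equal to the predose concentration. CLSS was calculated as dose/AUCSS. Cmax, Tmax and t½ were also reported.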
smiles,measurement,setting,value
O=C(c1cc(Cc2n[nH]c(=O)c3ccccc23)ccc1F)N1CCN(C(=O)C2CC2)CC1 [Olaparib],Dose-limiting toxicities,"[1]; 2 patients evaluable for DLT, cycle 1, 135 mg/m^2/dose BID",no dose-limiting toxicities
same,Hematologic toxicity (overall),"[1]; 6 patients evaluable for toxicity, 135 mg/m^2/dose BID",Minimal hematologic toxicity
same,Patients with grade 1/2 anemia,"[1]; number of patients, 6 evaluable for toxicity",3
same,Allergic reaction leading to removal from study,"[1]; one patient (biallelic tumor loss of ATM), first dose, recurring upon rechallenge",acute allergic reaction (hives)
same,Objective response (complete + partial response),[2]; 6 patients enrolled,no responses
same,"Median duration assessments, OS","[2]; 6 patients, 95% CI: 0.8-NA",2.5 months (95% CI: 0.8-NA)
same,"Median duration assessments, PFS","[2]; Kaplan-Meier, 6 patients, 95% CI: 0.4-NA",1.5 months (95% CI: 0.4-NA)
same,"Response assessment, PD (number of patients, %)","[2]; RECIST 1.1, 6 patients evaluated for efficacy",3 (50%)
same,"Clearance at steady state, mean ± SD","[3]; dose/AUCSS, dose level 1, 135 mg/m^2 BID oral tablet, n = 3",4.1 ± 3.6 L/h/m^2
same,AUC(0-t),"[3]; human, plasma, po, 135 mg/m2",48800 ± 27800 ng·h/mL
same,Cmax,"[3]; human, plasma, po, 135 mg/m2",7500 ± 2700 ng/mL
same,Tmax,"[3]; human, plasma, po, 135 mg/m2",1 to 4 h
same,half-life,"[3]; human, plasma, po, 135 mg/m2",5.6 ± 4.6 h
